# Compound activity deposited in PubChem by Broad Institute.
# S100A4 MyoIIA – inhibitors of human S100A4 binding to myosin IIA peptide; inhibition, % at 10.7 µM; 360,000 compounds, 0.14% hits; AID 652163; P26447; S100A4/TAMRA-MyoIIA peptide fluorescence polarization;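 active = mean inhibition of at least 70% across replicates, with every replicate also reaching that level; inconclusive = mean inhibition reaches 70% but some replicates fall short; inactive = mean inhibition below 70%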
#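 System – human S100A4 monomer protein, biochemical binding assay · Buffer or medium – Calcium-containing HEPES buffer, pH 7.2 · Timing – 5 min between mix addition and reading · Also added – TAMRA-labelled myosin IIA heavy-chain peptide probe, 5 nM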
# dFosB activator – enhances mouse delta FosB homodimer DNA binding | activation, % at 25 µM | 340,000 compounds, 0.99% hits | purified delta FosB, TAMRA-CDK5 oligo fluorescence polarization; percent of positive-control signal above neutral wells | P13346;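 active = mean activation above about 17%, with every replicate also reaching it, limit read from the data, passing the limit was not always enough; inconclusive = only one of the two conditions met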
# RAD52 anneal inh – inhibitors of human RAD52 DNA annealing | P43351 | recombinant RAD52 DNA annealing, FRET fluorescence | inhibition, % at 18.7 µM | 360,000 compounds, 0.46% hits;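 active = every replicate showing at least 50% inhibition; inconclusive = mean inhibition at least 50% but not in every replicate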
# Target sequence (P43351 whole entry, looked up): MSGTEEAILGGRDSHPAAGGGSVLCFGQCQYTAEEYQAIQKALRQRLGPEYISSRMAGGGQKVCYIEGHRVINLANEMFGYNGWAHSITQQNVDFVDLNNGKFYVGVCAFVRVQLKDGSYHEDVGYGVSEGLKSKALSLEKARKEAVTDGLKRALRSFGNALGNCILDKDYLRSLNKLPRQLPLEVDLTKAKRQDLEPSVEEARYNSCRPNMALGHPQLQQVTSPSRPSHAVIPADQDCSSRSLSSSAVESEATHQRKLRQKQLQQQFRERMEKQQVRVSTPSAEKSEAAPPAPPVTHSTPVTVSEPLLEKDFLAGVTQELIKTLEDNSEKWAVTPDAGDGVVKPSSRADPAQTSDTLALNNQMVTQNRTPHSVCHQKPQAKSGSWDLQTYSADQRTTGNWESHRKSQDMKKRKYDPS
# MLL AF4-AF9 inh – blocks AF4 peptide binding to human AF9; 350,000 compounds, 0.47% hits; AlphaScreen, biotin-AF4 peptide binding to FLAG-AF9; inhibition, % at 10 µM; P42568;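 active = every replicate reaching a set inhibition limit, whatever the replicate mean, cut at about 25% in these data; inconclusive = mean inhibition reaches that limit but some replicates miss it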;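 note: 0% = plate neutral control median and 100% = total signal loss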
# RAD54 branch – RAD54 (human) branch migration inhibition | 360,000 compounds, 0.14% hits | AID 602329 | RAD54 Holliday junction branch migration, FAM/BHQ fluorescence | Q92698 | inhibition, % at 10.4 µM;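 active = mean normalized replicate activity at least 40 and at least half of replicates scoring 40 or more; inconclusive = only one of the two criteria met; inactive = mean below 40 and under half of replicates reaching 40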;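 note: 0% = median of neutral control wells and 100% = median of positive control wells; inhibitors cause a drop in the FAM fluorescence signal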
# Alpha interfer – interferes with the AlphaScreen assay signal; shares compounds with MLL AF4-AF9 inh; AlphaScreen interference counter-screen, signal luminescence; AC50, µM (doses to about 12 µM), for the others: at the top dose activity change, negative = inhibition; 530 compounds, 45% hits; cut-off not given, nearly all actives have AC50 up to about 14 µM
# Starred values were filed as active, the others as inactive; ? = inconclusive; . = not tested or not shown. Hits are enriched below; roughly 1.5% of the tested compounds scored in any of these assays.
SMILES,S100A4 MyoIIA,dFosB activator,RAD52 anneal inh,MLL AF4-AF9 inh,RAD54 branch,Alpha interfer
CC(C)N1C(=O)/C(=C\c2nc3ccccc3c(=O)[nH]2)c2ccccc21,-8.7,0.4,3.8,26.2*,4.5,-22.2%
CN(CCc1ccccc1)C(=O)c1ccc(NC(=O)Cc2ccc(NC(=O)C3CCN(C(=O)C4CCCCC4)CC3)cc2)cc1,15.9,-6.8,-23.0,26.6*,-16.7,2.3%
COc1cc(/C=N/N=C(N)N)ccc1OCc1ccc(Cl)cc1,0.1,58.8*,6.1,27.0*,8.9,-26.3%
O=C(Cc1cccnc1)N1CC(=O)N2[C@H](C1)[C@H](c1ccc(C3=CCCC3)cc1)[C@@H]2CO,6.0,.,9.6,36.9*,.,-18.7%
Cc1ccc2c(c1)C1CN(C)CCC1N2Sc1ccccc1[N+](=O)[O-] (stereo unspecified),-2.1,-2.3,31.3,35.4*,.,9.3µM*
CNC[C@H]1Oc2ccc(NC(=O)Nc3ccc(C(F)(F)F)cc3)cc2C(=O)N([C@H](C)CO)C[C@H]1C,6.4,.,0.0,1.5,4.2,.
CCCC(=O)NC(c1ccc(OC)cc1)c1ccc2cccnc2c1O (stereo unspecified),-3.1,-3.4,-17.8,28.8*,.,2.57µM*
COc1ccc(N2CCN(c3cc(C)nc4ccc(OC)cc34)CC2)cc1,-0.8,6.8,-2.2,33.7*,19.7,-38.4%
Oc1cccc(C(Nc2nccs2)c2ccc3cccnc3c2O)c1 (stereo unspecified),0.4,-4.2,-9.0,48.6*,.,3.33µM*
N#C[C@H]1[C@@H](c2ccccc2-c2cccc(F)c2)[C@@H](CO)N1C(=O)C1CCCC1,0.0,.,-18.3,-15.1,.,.
CN(C)C(=O)C[C@@H]1CC[C@H](NS(=O)(=O)c2ccccc2)[C@H](CO)O1,-4.6,.,19.2,-14.1,-3.3,.
COc1ccc(S(=O)(=O)N(C)C[C@@H]2Oc3ccc(N(C)C)cc3C(=O)N([C@H](C)CO)C[C@@H]2C)cc1,-2.1,.,16.6,2.7,2.8,.
C/C(=N\NC(=O)c1cc(-c2ccc(Br)s2)[nH]n1)c1ccncc1,-2.7,-12.0,-17.6,-0.9,6.8,.
CN(C)c1ccc(CNCCC(Cc2ccccc2)c2ccco2)cc1 (stereo unspecified),-9.4,-7.9,-16.0,48.5*,7.2,10.2µM*
Cc1ccc(C)c(NC(=O)C2CCCN(S(=O)(=O)c3ccc4[nH]c(=O)ccc4c3)C2)c1 (stereo unspecified),-9.7,5.6,-9.0,0.0,7.2,.
CO[C@H]1CC[C@H]2CCN(C)C(=O)C[C@@H](c3ccccc3)CN(C)C(=O)c3cccc(C#N)c3OC[C@H]1O2,-1.2,.,11.0,0.0,5.2,.
C#CCOCCOCCOCCNc1nc(N2CCN(C(=O)[C@H](C(C)C)n3cc(CCO)nn3)CC2)nc(N2CCN(C(=O)[C@H](Cc3ccc(O)cc3)n3cc(CCO)nn3)CC2)n1,2.8,-9.8,-8.2,.,-10.5,.
Cc1cccc(NC(=O)C2(c3ccccc3)CCOCC2)c1,5.6,3.8,-20.2,1.9,.,.
COc1cccc(NC(=O)Nc2ccc3c(c2)C(=O)N(C)C[C@H](OC)[C@H](C)CN[C@@H](C)CO3)c1,12.5,.,41.3,7.9,3.7,.
Cc1ccc(N2CCOCC2)c2c1C(=O)c1ccccc1C2=O,-2.4,2.5,20.1,64.3*,.,10.1µM*
Oc1cc(NCCN2CCOCC2)cc2cccnc12,11.0,-1.7,47.9,27.0*,-11.7,12.1µM*
Cc1cc(C)cc(OCC(=O)NC2=NCCS2)c1,.,1.8,.,.,.,.
Oc1ccc(O)c(C=NNC(=S)NC2CC3CC2C2C=CCC32)c1 (stereo unspecified),-1.1,.,-19.9,35.0*,-2.1,12.1µM*
Cc1cc(N2CCN(C(=O)Nc3ccc(F)cc3F)CC2)c2ccccc2n1,.,-9.4,.,.,24.0,.
COCC(=O)N1CCC2(CC1)CN(C(=O)CN1CCOCC1)[C@H](CO)c1c2c2ccc(OC)cc2n1C,-39.3,.,8.0,-15.0,.,.
